Assay outcomes (PubChem BioAssay)
CR mimetic SO = caloric restriction mimetics inhibiting age-related superoxide in yeast; 330,000 tested, 0.18% active; S. cerevisiae aged cells, superoxide DHE fluorescence; hits give low values; superoxide response (% of plate mean), % at 10 µM; AID 2690;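 active means superoxide response under a set limit, about three screen SD below normal, cut at about 65% in these data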;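 further: yeast aged for seven days with compound at 30 °C before DHE staining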
TRPC4 block = TRPC4 (mouse) channel inhibition. Q9QUQ5. HEK293 TRPC4beta/mu-opioid, DAMGO-evoked Fluo4 calcium flux; hits give low values. B-score at 10 µM. 300,000 tested, 0.39% active. AID 2247;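 active means B-score over 3 SD under the library average, no early fluorescence shift, positive overall ratio signal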
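Assay system: HEK293 cells with stable TRPC4beta plus mu-opioid receptor expression. Dosing: single dose. Measured by: Fluo4 Ca2+ flux fluorescence. Also added: DAMGO in two steps, submaximal then maximal. Read-out: B score from integrated Fluo4 fluorescence ratio.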
TRPC4 PAM = TRPC4 (mouse) allosteric potentiation; Q9QUQ5; HEK293 TRPC4beta/mu-opioid, DAMGO EC20, Fluo-4 Ca2+ flux; hits give high values; B-score at 10 µM; 310,000 tested, 0.42% active; AID 2227;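 active means B-score of calcium response area above 5 SD of library B-scores, with initial fluorescence ratio within 5 SD of library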
TRPC4 act = activators of mouse TRPC4 channel; Q9QUQ5; HEK293 TRPC4beta/mu-opioid, Fluo4 calcium fluorescence; hits give high values; B-score at 10 µM; 310,000 tested, 0.49% active;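 active means B-score above 5 SD of library B-scores, and initial fluorescence ratio not above library mean plus 5 SD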;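 further: positive B-score marks a calcium rise read as TRPC4 activation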
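system = HEK293 cells stably co-expressing mouse TRPC4beta and mu-opioid receptor | schedule = Fluo4 dye loading 45 min at room temperature, 110 s recording | measure = B-scored integrated calcium fluorescence ratio | signal = Fluo4 calcium-sensitive dye fluorescence, kinetic, 1 Hz baseline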
TRPC6 inh = inhibitors of mouse TRPC6 channel; B-score at 10 µM; 310,000 tested, 1.1% active; Q61143; HEK293-TRPC6, membrane potential dye, ACh-evoked depolarization; hits give low values;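 active means B-score under library mean minus 3 SD, initial fluorescence not abnormally high, positive integrated signal ratio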;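 further: B-score derived from integrated fluorescence ratio over the kinetic read; more negative B-score means stronger inhibition of depolarization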
Target sequence (Q61143 whole entry, looked up): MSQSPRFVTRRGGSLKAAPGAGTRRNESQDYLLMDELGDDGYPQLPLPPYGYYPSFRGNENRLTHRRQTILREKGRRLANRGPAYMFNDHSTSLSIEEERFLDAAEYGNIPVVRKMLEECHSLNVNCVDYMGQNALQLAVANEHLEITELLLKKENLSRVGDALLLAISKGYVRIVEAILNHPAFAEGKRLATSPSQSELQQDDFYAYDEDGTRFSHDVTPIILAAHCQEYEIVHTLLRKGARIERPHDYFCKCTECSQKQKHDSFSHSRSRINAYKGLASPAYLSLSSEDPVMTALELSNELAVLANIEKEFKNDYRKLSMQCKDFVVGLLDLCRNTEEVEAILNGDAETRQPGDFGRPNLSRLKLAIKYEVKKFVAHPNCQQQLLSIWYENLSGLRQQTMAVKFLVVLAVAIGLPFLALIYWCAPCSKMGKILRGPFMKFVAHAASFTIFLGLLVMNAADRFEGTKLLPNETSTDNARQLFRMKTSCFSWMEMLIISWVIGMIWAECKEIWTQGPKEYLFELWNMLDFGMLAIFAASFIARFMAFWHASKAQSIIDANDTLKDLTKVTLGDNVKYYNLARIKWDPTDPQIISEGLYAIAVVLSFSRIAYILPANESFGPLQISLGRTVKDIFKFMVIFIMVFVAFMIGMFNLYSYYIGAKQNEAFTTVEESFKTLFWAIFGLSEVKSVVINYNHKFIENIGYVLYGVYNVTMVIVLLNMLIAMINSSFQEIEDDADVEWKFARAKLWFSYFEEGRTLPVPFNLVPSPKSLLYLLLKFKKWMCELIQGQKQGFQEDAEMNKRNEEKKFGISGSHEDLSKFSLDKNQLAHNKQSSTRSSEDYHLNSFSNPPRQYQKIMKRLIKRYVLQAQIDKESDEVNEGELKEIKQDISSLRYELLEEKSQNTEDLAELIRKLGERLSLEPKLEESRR
TRPC6 activator = activates the mouse TRPC6 cation channel | 310,000 tested, 0.13% active | HEK293-TRPC6 membrane potential dye fluorescence; hits give high values | B-score at 10 µM | Q61143;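 active means B-score of the integrated fluorescence ratio above library mean plus 3 SD, and starting fluorescence ratio within library mean plus 5 SD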;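 further: higher score means more depolarization so channel activation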
TRPC4 sel inh 2 = second selectivity test of TRPC6 inhibitors: effect on mouse TRPC4; shares compounds with TRPC6 inh; HEK293 TRPC4/MOR, membrane potential dye fluorescence; channel activated by saturating DAMGO dose; inhibition, % at 10 µM; 920 tested, 42% active; AID 2776;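 active means compounds whose fluorescence signal differed from control wells by over 3 SD, either direction, in both duplicate plates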
TRPC4 spec = mouse TRPC4 off-target activity of TRPC6 inhibitors | activity change, negative = inhibition, % at 10 µM | 920 tested, 61% active | HEK293 TRPC4/mu-opioid, membrane potential fluorescence | shares compounds with TRPC6 inh;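 active means rise or fall in signal beyond 3 SD of buffer-only wells in both replicate plates, either sign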;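 further: integrated kinetic ratio of fluorescence range over baseline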
HEK293 MPD ctr 2-1 = second check of TRPC6 inhibitor effects in parental HEK293 cells; shares compounds with TRPC6 inh; parental HEK293 membrane potential dye fluorescence; maximal acetylcholine challenge after compound addition; signal change vs control, % at 10 µM; 920 tested, 31% active; AID 2779;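 active means membrane potential signal moving either way by over 3 SD of the maximum-effect control, in both duplicate plates, meaning non-specific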
HEK293 MPD ctr-1 = parental HEK293 nonspecific activity of TRPC6 inhibitors; shares compounds with TRPC6 inh; membrane potential signal change, % at 10 µM; parental HEK293 membrane potential dye fluorescence; 920 tested, 60% active;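 active means membrane potential signal shifting up or down by more than 3 SD of buffer-only wells, on both duplicate plates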
HEK293 MPD ctr-2 = counter-screen for TRPC6 modulators: effect in parental HEK293 cells; membrane potential signal change, % at 10 µM; shares compounds with TRPC6 inh; membrane potential dye fluorescence; 2,400 tested, 51% active;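 active means membrane potential signal moves up or down beyond 5 SD from buffer-only wells, on both duplicate plates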
HEK293 MPD ctr 2-2 = second counter-screen for TRPC6 modulators: effect in parental HEK293 cells; 2,400 tested, 14% active; shares compounds with TRPC6 inh; inhibition, % at 10 µM; membrane potential dye fluorescence; after compound, maximal acetylcholine stimulation; AID 488926;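 active means membrane potential signal drops by more than 5 SD from the mean control signal, in both duplicate plates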
TRPC4/MOR mod = selectivity of TRPC6 modulators against mouse TRPC4; 2,400 tested, 69% active; percent change from control (negative = decrease, positive = increase), % at 10 µM; shares compounds with TRPC6 inh; HEK293 TRPC4/mu-opioid, membrane potential fluorescence; AID 488927;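 active means membrane potential signal moved up or down beyond 5 SD of buffer control wells, in both duplicate plates, actives on both sides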
TRPC4/MOR inh 2 = second check of whether TRPC6 modulators also affect mouse TRPC4 | inhibition, % at 10 µM | shares compounds with TRPC6 inh | HEK293 TRPC4/mu-opioid, membrane potential dye fluorescence; stimulated with maximal-effect DAMGO | 2,400 tested, 55% active;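 active means drop in membrane potential signal beyond 5 SD of the control wells in both duplicate plates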;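 further: TRPC4 counter screen for TRPC6 hits run under conditions tuned for TRPC6 not TRPC4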
TRPC6 inh conf = mouse TRPC6 inhibitor confirmation. AID 488960. HEK293-TRPC6, membrane potential dye, ACh-evoked depolarization. inhibition, % at 10 µM. shares compounds with TRPC6 inh. 3,300 tested, 43% active;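 active means fluorescence ratio falls more than 5 SD below the full-stimulation control mean, in both duplicate runs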;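 further: integrated fluorescence ratio of peak minus minimum over baseline after agonist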
TRPC6 act conf = mouse TRPC6 activator confirmation. shares compounds with TRPC6 inh. HEK293-TRPC6 membrane potential dye fluorescence, FDSS. activation, % at 10 µM. 2,800 tested, 11% active. AID 488961;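 active means ratio signal rise beyond 5 SD above unstimulated control wells' mean, seen in both duplicate runs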
A number is an active result; i = inactive; nt = no result given; + = active, no number. A selection: hits, their analogues and other compounds. The true share with any hit is near 2.3%.

SMILES	CR mimetic SO	TRPC4 block	TRPC4 PAM	TRPC4 act	TRPC6 inh	TRPC6 activator	HEK293 MPD ctr-2	HEK293 MPD ctr 2-2	TRPC4/MOR mod	TRPC4/MOR inh 2	TRPC6 inh conf	TRPC6 act conf	others
Cc1cc(C(=O)N/N=C/c2cc(N=Nc3ccccc3)ccc2O)n[nH]1	i	i	i	i	-5.9	i	i	i	i	i	i	i
CCCCn1c(N)c(N(CCC(C)C)C(=O)C2CC(=O)N(c3cccc(SC)c3)C2)c(=O)[nH]c1=O (stereo not given)	i	i	i	i	i	i	nt	nt	nt	nt	nt	nt
Cc1ccc(-c2nnc(SCC(=O)N/N=C/c3ccc(C(=O)O)cc3)n2C2CCCCC2)cc1	i	i	i	i	i	i	nt	nt	nt	nt	nt	nt
COc1ccc(Cn2c(=N)c(C(=O)NCC3CCCO3)cc3c(=O)n4ccccc4nc32)cc1 (stereo not given)	i	i	i	i	-6.45	i	i	i	-10.0%	36.5%	43.5%	i
CCOC(=O)c1nc2cc3n(c(CC(C)C)c-2c1C)CC(C)=C3C	i	i	i	i	-6.4	i	-87%	69%	-20%	54%	49%	i
Cc1ccc(C(=O)NCCCCNC(=O)c2ccc(C)o2)o1	i	i	i	i	i	i	nt	nt	nt	nt	nt	nt
CC(=O)CCc1c(C)c2cc(C)ccc2[nH]c1=O	i	i	i	i	i	i	nt	nt	nt	nt	nt	nt
CN1CCCC(OC(=O)c2cccc(S(=O)(=O)N3CCCCCC3)c2)C1 (stereo not given)	i	i	i	i	i	i	nt	nt	nt	nt	nt	nt
O=C(CSc1nc2ccc([N+](=O)[O-])cc2[nH]1)NC1CCCC1	i	i	i	i	i	i	nt	nt	nt	nt	nt	nt
Cc1cccc[n+]1CC(=O)N1c2ccccc2Sc2ccccc21	i	i	i	i	-11	i	nt	nt	nt	nt	93.2%	i	TRPC4 sel inh 2=i;TRPC4 spec=i;HEK293 MPD ctr 2-1=-11.5%;HEK293 MPD ctr-1=i
CC(C)Cn1c(=O)c2sccc2n2c(CCCC(=O)NC3CCN(Cc4ccccc4)CC3)nnc12	i	i	i	i	i	i	nt	nt	nt	nt	nt	nt
CN(C)c1ccc(/C=C(/C(=O)c2ccc(Cl)cc2Cl)n2cncn2)cc1	i	i	i	52	-6.4	49	+	+	266%	i	i	487%
O=C(Nc1nc2ccccc2n1CCOc1ccccc1)c1ccco1	i	i	i	i	i	i	nt	nt	nt	nt	nt	nt
COc1ccc(C2Nc3ccc(Br)cc3C(c3ccccc3)N2CC(=O)O)cc1 (stereo not given)	i	i	i	i	i	i	nt	nt	nt	nt	nt	nt
CCCC(c1nnnn1Cc1ccc(OC)cc1)N1CCN(c2ccccc2OC)CC1 (stereo not given)	i	i	i	i	i	i	nt	nt	nt	nt	nt	nt
Cc1ccc(C)c(NS(=O)(=O)c2c(C)nn(C)c2C)c1	i	i	i	i	i	i	nt	nt	nt	nt	nt	nt
O=C(Nc1nc2ccccc2n1CCN1CCCCC1)c1ccco1	i	i	i	i	-7.89	i	nt	nt	nt	nt	i	i	TRPC4 sel inh 2=48.0%;TRPC4 spec=-17.8%;HEK293 MPD ctr 2-1=i;HEK293 MPD ctr-1=-264.5%
COc1ccc(C2C3=C(CC(C)(C)CC3=O)Oc3ncn(Cc4ccccc4)c(=N)c32)cc1 (stereo not given)	i	i	i	i	-5.44	i	145.5%	i	21.5%	69.0%	54.0%	nt
CCOC(=O)c1ccc(NC(=O)NCCc2cnc[nH]2)cc1	i	i	i	175	-6.8	i	nt	nt	nt	nt	i	i	TRPC4 sel inh 2=69%;TRPC4 spec=64%;HEK293 MPD ctr 2-1=i;HEK293 MPD ctr-1=i
Cc1ccc(C(=O)OCC(=O)NCC2COc3ccccc3O2)cc1 (stereo not given)	i	nt	nt	nt	nt	nt	nt	nt	nt	nt	nt	nt
NC(=O)CN1C(=O)C(=O)N(Cc2ccccc2Cl)C1=O	i	i	i	i	i	i	nt	nt	nt	nt	nt	nt
COC(=O)c1ccccc1NC(=O)c1cc[n+](C)cc1	i	i	i	i	-5.8	i	-200%	i	-33%	i	i	i
COC(=O)c1cc(NC(=O)CSc2nnc(N)s2)ccc1Cl	i	i	i	i	-7.1	i	i	i	i	i	i	i
CCOC(=O)C(C)Sc1nc(N)c(NC(=O)c2ccc(OC)c(OC)c2)c(=O)[nH]1 (stereo not given)	i	i	i	i	i	i	nt	nt	nt	nt	nt	nt
CCOC(=O)c1cnc2ccc(C)cc2c1NCCN1CCOCC1	i	i	i	i	-5.1	i	i	i	15%	34%	42%	i
SMILES	CR mimetic SO	TRPC4 block	TRPC4 PAM	TRPC4 act	TRPC6 inh	TRPC6 activator	HEK293 MPD ctr-2	HEK293 MPD ctr 2-2	TRPC4/MOR mod	TRPC4/MOR inh 2	TRPC6 inh conf	TRPC6 act conf	others
O=C(COc1ccccc1)NC1CCCCCCC1	i	i	39	i	-6	i	102%	i	77%	i	i	nt
CC(Cl)C(=O)NC(=O)NC12CC3CC(CC(C3)C1)C2 (stereo not given)	i	i	i	i	i	i	nt	nt	nt	nt	nt	nt
CC[n+]1c(/C=C(/C)SC)sc2ccccc21	i	i	i	i	-7.5	i	-275%	82%	-48%	52%	67%	i
CCn1cc(Cl)c(C(=O)Nc2nc3ccccc3n2CCN2CCCCC2)n1	i	i	i	i	-8.65	i	-270.5%	73.5%	-41.5%	65.5%	60.5%	i
CCCCNc1nc(-c2ccccc2)c(C(=O)OCC)cc1C#N	i	-6	i	i	i	i	nt	nt	nt	nt	nt	nt
O=C(c1ccc([N+](=O)[O-])cc1)N(Cc1ccc(Br)cc1)N1C(=O)CCCC1=O	i	i	i	45	-9.84	16.4	457.5%	186.5%	38.0%	33.5%	68.5%	100.5%
CCOC(=O)c1nc2cc3n(c(C)c-2c1C)C(C)C(C)=C3C (stereo not given)	i	i	i	i	-8.1	i	nt	nt	nt	nt	i	i	TRPC4 sel inh 2=70%;TRPC4 spec=7.3%;HEK293 MPD ctr 2-1=-192%;HEK293 MPD ctr-1=i
O=C1Nc2ccccc2/C1=N/N=C/c1ccc(-c2ccc([N+](=O)[O-])cc2)o1	nt	i	i	i	i	i	nt	nt	nt	nt	nt	nt
